High-throughput results deposited in PubChem BioAssay by several laboratories.
Hits are enriched below; roughly 6.8% of the tested compounds scored in any of these assays.
Cdc25B inh: inhibitors of human Cdc25B phosphatase; P30305; recombinant Cdc25B, OMFP fluorescence Ex485/Em525; inhibition, %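 (compounds tested at 10 µM final in the well)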; 0.1% of 65,000 active; in the data active = inhibition above about 50%
HEK293 NFkB inh: lowers PMA/ionomycin-induced NF-kB signal in HEK293 cells. 0.21% of 62,000 active. AID 465. HEK-293 NF-kB luciferase reporter, luminescence. inhibition, % at 3 µM;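 active = inhibition above the mean of all tested compounds plus 3 SD, cut at about 40% in these data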;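 also: 0% = stimulated DMSO wells and 100% = 10 µM reference inhibitor 5653914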
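Timing: 1 h pretreatment, 16 h stimulation, 37 °C; system: HEK-293 cells with stable firefly luciferase reporter driven by four HIV NF-kB elements; doses: 3 µM once, 0.30% DMSO; measured by: luciferase luminescence; control set: DMSO and 10 µM reference inhibitor; repeats: single test; reagent: PMA plus ionomycin mix as NF-kB-activating stimulus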
M1 antagonist: antagonists of rat M1 muscarinic receptor | CHO-M1 cells, Fluo-4 calcium, ACh EC80 antagonist mode; stronger effect = lower value | AID 628 | 3.4% of 64,000 active | P08482 | B-score at 10 µM;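 active = calcium fluorescence response, raw or row-and-column corrected B-score, differing from the plate sample mean either way at a set confidence level, mostly lower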
MKP-1 inh: human dual specificity phosphatase 1 inhibition; AID 374; recombinant MKP-1, OMFP hydrolysis fluorescence; 0.15% of 65,000 active; inhibition, %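 (compounds tested at a single concentration somewhere between 10 and 100 µM)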;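 active = inhibition above about 50%, limit read from the data; inconclusive = inhibition over screen mean plus 3 SD, below that limit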;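 also: 0% = DMSO max control wells and 100% = wells with enzyme stopped by NaOH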
Target sequence (P28562 whole entry, looked up): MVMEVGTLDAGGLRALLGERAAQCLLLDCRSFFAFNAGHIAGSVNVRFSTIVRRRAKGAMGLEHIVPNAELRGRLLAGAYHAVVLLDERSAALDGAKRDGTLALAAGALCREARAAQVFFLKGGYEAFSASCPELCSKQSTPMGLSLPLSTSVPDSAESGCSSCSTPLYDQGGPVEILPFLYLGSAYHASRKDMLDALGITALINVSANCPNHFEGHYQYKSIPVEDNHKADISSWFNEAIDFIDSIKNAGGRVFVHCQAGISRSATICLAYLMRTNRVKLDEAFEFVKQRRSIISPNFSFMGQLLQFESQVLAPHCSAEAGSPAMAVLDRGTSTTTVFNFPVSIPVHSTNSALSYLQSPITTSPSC
M1 ag: agonists of M1 muscarinic receptor; 3% of 64,000 active; B-score at 10 µM; CHO-M1 cells, Fluo-4 calcium fluorescence, agonist mode; stronger effect = higher value;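 active = fluorescence rise, raw or as B-score row- and column-corrected plate score, outside the 99.7% band of its plate's samples, either direction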
HER2 expr 66K: Her2 kinase expression inhibition | 0.69% of 65,000 active | HER2 level % of control, % at 10 µM | SKBR-3 HER2 protein level, AlphaScreen, 18-24 h; stronger effect = lower value | AID 645 | P04626;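 active = HER2 level under 5% of the carrier-only control; inconclusive = no clear call, values can overlap the other calls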;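 also: 100% = DMSO carrier and 0% = 500 nM PU-H71 HSP90 inhibitor; lower value means stronger loss of Her2 protein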
* marks the source's active call; other numbers are inactive results; u = inconclusive; x = no result given.

SMILES	Cdc25B inh	HEK293 NFkB inh	M1 antagonist	MKP-1 inh	M1 ag	HER2 expr 66K
Cc1cc(NC(=O)CN2CCN(c3ccccc3F)CC2)nc2c1c(=O)oc1ccccc12	-2	4	0.76	13	0.69	70
CCCn1c(CN2CCN(c3cccc(Cl)c3)CC2)nc2c1c(=O)n(C)c(=O)n2C	-6	19	-2.5*	18	11*	100
Cc1cc(C)nc(SCc2nnc(SCC(=O)Nc3cc(C(F)(F)F)ccc3Cl)o2)n1	-17	24	x	-7	x	104
CC1(c2ccc(OC(F)F)cc2)NC(=O)N(CC(=O)Nc2ccc3c(c2)OCO3)C1=O (configuration not stated)	5	15	0.25	1	23*	102
COc1nc(N(C#N)CC(N)=O)nc(N2CCCC2)n1	14	-10	0.096	0	-0.55	134
Cc1cc(NC(=O)CCCC(=O)Nc2ccc(F)cc2)no1	10	-7	-0.72	-10	0.084	115
COc1ccc(-n2cnnc2SCC(=O)c2cc(C)n(Cc3cccs3)c2C)cc1	-14	19	-0.22	29	-0.045	-21*
CCOC(=O)c1ccc(N2C(=O)C3CC=CCC3C2=O)cc1 (configuration not stated)	2	13	-0.08	-4	-0.53	145
CCCCNC(=O)OCCNC(=O)NC	5	6	-0.19	8	-0.51	-55*
O=C(Cn1nnc(-c2ccccc2F)n1)Nc1ccc(C(=O)N2CCOCC2)cc1	-5	13	0.65	4	-0.97	78
CCOc1ccc(S(=O)(=O)NCC2CCCO2)c2cccnc12 (configuration not stated)	-13	15	1.6	9	0.29	136
Cc1ccc(NC(=O)CNc2cccc(C)c2C)c(C)c1	-8	4	1.2	4	0.04	-28*
CC12CCC(=O)N1c1ccccc1C(=O)N2c1ccccc1 (configuration not stated)	-15	9	2.3*	-12	1.1	x
CC1CCN(CCCNC(=O)c2cc3c(=O)n(C)c4ccccc4c3n2C)CC1	-17	23	1.8	-13	0.048	98
COc1ccc(-c2noc(CCC(=O)Nc3nc4ccccc4s3)n2)cc1	6	17	0.77*	9	-0.25	100
Cc1ccc(N2C(=O)[C@@H]3Cc4ccccc4CN3C2=O)cc1	-25	13	0.031	-15	-0.68	106
Cc1cc(NC(=O)CNC(=O)C2CCCCC2)no1	-9	4	-0.79	3	0.11	-20*
COCCN(CC(=O)Nc1ccccc1)S(=O)(=O)c1ccc(S(=O)(=O)N2CCCC2)cc1	-5	16	0.53	-12	0.27	116
CC(C)C(=O)Nc1cccc(C(=O)NCc2ccc3c(c2)OCO3)c1	2	14	0.24	4	0.38	46
O=c1cc(N2CCN(c3ccccc3F)CC2)[nH]c(=O)n1-c1ccc(Br)cc1	-1	14	0.35	7	-2.6*	93
Cc1cc2nc(-c3ccc(SCC(=O)N4CCOCC4)nc3)[nH]c2cc1C	9	-13	-0.58	30	12*	95
Cn1c(=O)[nH]c(=O)c2c1nc(N1CCNCC1)n2Cc1cccc2ccccc12	1	17	0.029	13	0.015	93
COc1ccc(-c2cn3c(C)c(C(=O)N4CCc5ccccc5C4)sc3n2)cc1	-10	14	0.0014	7	4.7*	97
CCCN1CCCc2cc(CN)ccc21	38	10	-0.87	23	5.7*	48
CCOc1ccccc1C1C(C(N)=O)=C(C)Nc2nc(CCCO)nn21 (configuration not stated)	-15	-9	-0.32	3	-1.2	99
SMILES	Cdc25B inh	HEK293 NFkB inh	M1 antagonist	MKP-1 inh	M1 ag	HER2 expr 66K
CC(=NC1CCCCC1)C1=C(O)c2ccccc2C1=O	-2	-31	-0.18	6	-0.021	68
c1ccc2c(c1)OCC(c1nn3c(Cn4nnc5ccccc54)nnc3s1)O2 (configuration not stated)	-1	11	-0.25	2	-3.2*	56
O=S(=O)(Nc1cccnc1)c1cccs1	-3	-4	2.4*	-3	0.068	144
CC(C)(C)NC(=O)Nc1ccc2nccnc2c1	4	2	0.58	0	-0.15	93
Cc1cc2nnc(SC(C)C#N)n2c2ccccc12 (configuration not stated)	-1	-1	-0.18	1	-0.77	-28*
CC(C)(NCc1ccccc1Cl)C(=O)O	6	10	0.12	-4	-0.7	88
COc1ccc(Cn2nnnc2C(c2cccs2)N2CCOCC2)cc1 (configuration not stated)	11	18	2.3*	1	-0.0052	112
Cc1ccc(N2CN=c3s/c(=C\c4ccccn4)c(=O)n3C2)cc1	-16	4	0.15	6	-0.05	138
O=c1[nH]c(/C(=N\O)c2ccccc2)no1	7	24	-0.11	6	-0.66	123
O=C(c1ccc(S(=O)(=O)N2CCCCC2)cc1)N1CCN(Cc2ccc3c(c2)OCO3)CC1	-2	9	-0.61	1	0.059	79
COc1cccc(C(=O)Nc2cccc(-c3nc4ncccc4o3)c2C)c1	0	8	0.42	-6	1.3	87
Cn1c(=O)c2cc(S(=O)(=O)NCCC(=O)NCCC3=CCCCC3)ccc2n(C)c1=O	-4	2	0.6	57*	1.3	85
O=C(Nc1cccnc1)c1c(F)c(F)c(F)c(F)c1F	-6	7	0.047	-9	0.36	121
CCNC(=O)N(C(=O)NCC)n1c(C)nnc1C	-23	x	0.78	-13	-0.46	107
[O-]/[N+](=C\c1ccncc1)c1ccc(Br)cc1	-21	x	-0.38	57*	-1.8	x
Cc1nc(Nc2ccncc2)c2oc3ccccc3c2n1	x	7	-2.9*	x	22*	x
Cc1cc(C)c2cc(CN(CC3CCCO3)S(=O)(=O)c3ccc4c(c3)OCCO4)c(=O)[nH]c2c1 (configuration not stated)	3	22	0.013	28	0.79	138
c1cncc(-c2nc3c4ccccc4nc(N4CCC(N5CCCCC5)CC4)n3n2)c1	-2	8	-6.7*	3	-0.25	76
COc1ccc(-c2noc(CCC(=O)Nc3cccc(C)c3)n2)cc1	0	12	0.056	-12	-0.16	118
COCc1cc(C)nc2sc(C(=O)N3CCCC3)c(N)c12	-9	0	0.96	-11	-0.34	92
